Screening data deposited in PubChem by The Scripps Research Institute Molecular Screening Center.
TAAR1 antagonist: antagonists of human TAAR1; Q96RJ0; CHO RD-HGA16 TAAR1, Fluo-8 calcium fluorescence, antagonist; inhibition, % at 3 µM; 360,000 tested, 1.5% active;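 active = inhibition above a per-plate cutoff, the mean inhibition of test compounds on that plate plus 3 SD, cut at about 49% in these data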;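 note: 0% = DMSO plus EC80 beta-PEA response and 100% = DMSO alone without agonist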
Target sequence (Q96RJ0 whole entry, looked up): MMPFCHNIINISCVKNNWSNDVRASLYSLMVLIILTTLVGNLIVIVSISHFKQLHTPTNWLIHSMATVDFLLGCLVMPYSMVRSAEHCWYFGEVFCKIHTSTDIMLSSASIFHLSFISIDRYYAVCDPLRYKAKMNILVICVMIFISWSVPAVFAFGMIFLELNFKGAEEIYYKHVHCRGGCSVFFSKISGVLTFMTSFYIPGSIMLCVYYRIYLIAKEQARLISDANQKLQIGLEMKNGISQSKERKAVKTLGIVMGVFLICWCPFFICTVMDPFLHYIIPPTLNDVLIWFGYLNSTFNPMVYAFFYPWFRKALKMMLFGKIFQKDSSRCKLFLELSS
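Test system: hTAAR1-expressing CHO RD-HGA16 cells, Gα16-coupled; Probe or stimulus: EC80 β-phenethylamine stimulus; Compound dosing: single nominal final test compound concentration of 3 µM; Timing: 140 s kinetic read after compound, 140 s after agonist; Signal: Fluo-8 calcium-sensitive fluorescence; Measure: % inhibition of agonist calcium response; Controls: DMSO and EC80 PEA controls.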
OX1R antag-1: blocks the human orexin 1 receptor; O43613; CHO/OX1R cells, Fluo-8 calcium fluorescence, orexin A; AID 434989; 330,000 tested, 0.43% active; inhibition, % at 5 µM;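 active = inhibition above its plate's threshold, mean inhibition of all tested compounds on the plate plus 3 SD, cut at about 37% in these data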;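 note: 0% = orexin A challenge wells and 100% = SB-334867-A antagonist wells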
OX1R antag-2: blocks the human orexin 1 receptor; O43613; OX1R-expressing cells, FRET antagonist read-out; inhibition, % at 6.6 µM; 330,000 tested, 1.8% active; in the data active = inhibition mostly above about 38%, no sharp cut-off; inactive = mostly below about 40%;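 note: 0% = agonist challenge alone and 100% = reference antagonist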
TAAR1 ag: human TAAR1 agonism; Q96RJ0; CHO RD-HGA16 TAAR1, Fluo-8 calcium fluorescence; vehicle wells 0%, saturating PEA agonist 100%; activation, % at 3 µM; 360,000 tested, 0.99% active; AID 624467;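 active = activation above the mean activation of all test compounds in the run plus 3 SD, cut at about 38% in these data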
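Benchmarks: low control DMSO, high control PEA (EC100); System: CHO RD-HGA16 cells carrying human TAAR1 plus Gα16; Detection: Fluo-8 fluorescence, 5 s baseline then 140 s kinetic read; Schedule: 17-24 h plating, Fluo-8 75 min 37 °C, 30 min RT; Read-out basis: % activation from peak over basal fluorescence ratio, DMSO-to-PEA scaled.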
CHO parental Ca: signal in parental CHO cells, OX1R antagonist counter-screen. AID 463079. 330,000 tested, 0.63% active. parental CHO-K1, ATP-induced calcium, Fluo-8 fluorescence. inhibition, % at 5.6 µM;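 active = inhibition above that plate's mean sample inhibition plus 3 SD, cut at about 26% in these data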;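 note: 0% = ATP-challenged DMSO wells and 100% = DMSO wells without ATP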
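Material: parental CHO cells / Compound: single nominal dose of 5.6 µM per compound / Signal: Fluo-8 fluorescence / Replicates: singlicate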
GPR7 antag: blocks human GPR7 receptor signaling; 290,000 tested, 1.1% active; inhibition, % at 4.4 µM; GPR7-expressing cells, fluorescence antagonist assay; P48145; in the data active = inhibition above about 16%, passing the limit was not always enough;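 note: cells stimulated with the agonist NPW; 0% = agonist with vehicle and 100% = vehicle without agonist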
Target sequence (P48145 whole entry, looked up): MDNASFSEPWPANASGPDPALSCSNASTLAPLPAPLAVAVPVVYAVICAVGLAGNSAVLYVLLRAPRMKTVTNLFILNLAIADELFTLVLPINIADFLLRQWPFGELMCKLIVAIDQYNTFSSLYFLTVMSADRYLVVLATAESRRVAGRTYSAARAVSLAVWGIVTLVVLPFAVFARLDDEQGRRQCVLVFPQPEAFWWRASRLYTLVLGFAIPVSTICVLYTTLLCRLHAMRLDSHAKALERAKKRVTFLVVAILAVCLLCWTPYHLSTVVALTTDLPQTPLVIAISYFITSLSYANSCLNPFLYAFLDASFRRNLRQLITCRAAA
GPR7 antag cf: human GPR7 antagonism, confirmation assay | shares compounds with GPR7 antag | GPR7-expressing cells, calcium fluorescence antagonist mode | inhibition, % at 4.4 µM | 2,400 tested, 52% active | AID 1952; in the data active = inhibition above about 24%;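 note: stimulated with the GPR7 agonist NPW; 0% = agonist plus vehicle and 100% = vehicle alone without agonist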
MCHR1 antagonist: counter-screen for GPR7 antagonists: antagonists of human MCHR1; shares compounds with GPR7 antag; MCHR1-expressing cells, fluorescence antagonist assay; inhibition, % at 4.4 µM; 2,400 tested, 62% active; AID 2148; in the data active = inhibition above about 22%;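 note: 0% = vehicle with agonist and 100% = vehicle without agonist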
* hit, by the source's call; · = not tested or not shown. Sampled rows, rich in hits. Any-hit rate of the full collection: about 4.5%.

SMILES | TAAR1 antagonist | OX1R antag-1 | OX1R antag-2 | TAAR1 ag | CHO parental Ca | GPR7 antag | GPR7 antag cf | MCHR1 antagonist
Cc1cc(NC(=O)CCC(=O)N(Cc2ccco2)C(C(=O)NC2CCCC2)c2ccccc2)no1 (stereo unspecified) | -8 | 5 | 39 | 0 | -7 | -1 | · | ·
O=C(c1cccc(C(F)(F)F)c1)C1CCCN(C(=O)CN2CCOC2=O)C1 (stereo unspecified) | -18 | -11 | 15 | 2 | -16 | 0 | · | ·
CS(=O)(=O)c1ccc(C(=O)OCc2nnc(-c3ccc(Cl)cc3)o2)cc1[N+](=O)[O-] | · | 4 | 31 | · | 13 | 35* | 88* | 78*
COc1ccc(NC(=O)C(C2CC2)n2c(=O)c(-c3ccccc3)nc3ccccc32)cc1 (stereo unspecified) | -35 | · | · | -1 | · | · | · | ·
COc1ccc(-c2ccc(C(=O)Nc3cccc(N(C)C)c3)c3occc23)c(C)c1 | -4 | · | · | 0 | · | · | · | ·
O=C1NC[C@@H](CCCCN2C[C@H](Cc3ccccc3)N(CCC3CCCCC3)C(=O)C2=O)N(CCc2ccc(O)cc2)C1=O | -6 | · | · | 1 | · | · | · | ·
CC(=O)N1CCN(CC(=O)Nc2ccc3c(c2)CCC3)CC1 | 11 | -6 | 22 | 3 | -6 | 23* | -10 | -1
Cc1cc(=O)[nH]c(SCC(=O)Nc2ccc(F)c([N+](=O)[O-])c2)n1 | -14 | -19 | 39 | 2 | -2 | -14 | · | ·
O=C(NCCCn1ccnc1)c1cccc(Cl)c1 | 7 | 5 | -8 | -1 | -8 | 3 | · | ·
O=C(NC1CCCCCCC1)C1c2ccccc2C(=O)N1Cc1cccs1 (stereo unspecified) | -2 | -27 | 27 | 0 | -14 | 27* | 32* | 13
OCCNCc1ccc(OCc2ccc(Cl)cc2Cl)cc1 | 2 | 0 | 2 | 23 | 3 | 31* | 40* | 43*
Cc1cc(=O)oc2cc(OC(=O)c3ccccc3)ccc12 | -15 | -21 | 10 | 1 | -17 | · | · | 18
Cc1cc(C)n2c(Nc3ccc4c(c3)OCCO4)c(CC(C)C)nc2n1 | -47 | · | · | 3 | · | · | · | ·
Cc1csc(SC(C)c2nc3scc(-c4ccccc4)c3c(=O)[nH]2)n1 (stereo unspecified) | -13 | -24 | 25 | 0 | -24 | -5 | · | ·
CC(=O)Nc1ccc(S(=O)(=O)NCc2nc(-c3cccc(C)c3)no2)cc1 | 3 | 13 | 16 | 3 | -8 | 24* | 0 | 0
Cc1ccc(C(C)C)c(OCc2ccc(C(=O)N/N=C/c3ccc(O)c(O)c3)cc2)c1 | 32 | -2 | 12 | 10 | 2 | -7 | · | ·
CC(C)(C)c1cc(CN2CCCCC2)cc(C(C)(C)C)c1O | -11 | -17 | 13 | 6 | -7 | 23* | 16 | 29*
CCOc1cc(CNC2CCCC2)cc(Cl)c1OCc1ccccc1 | 19 | 0 | 6 | 58* | 0 | 26* | 40* | 30*
COc1cccc2c1C(=O)c1ccc3ccccc3c1C2=O | · | -10 | 16 | · | -17 | -9 | · | ·
NC(=S)N/N=C/c1c(O)ccc2ccccc12 | -10 | -2 | 17 | 3 | 8 | 23* | 1 | -1
CCCc1cc(=O)[nH]c(SCC(=O)Nc2ccc(N3CCCCC3)cc2)n1 | 9 | -12 | 5 | 0 | -13 | · | · | ·
COc1ccccc1CNCC(O)(c1ccc(F)cc1)c1ccc(F)cc1 | 8 | -44 | 6 | 3 | -27 | 40* | 41* | 36*
COc1ccc(NC(=O)CSc2nnc3ccc(-c4ccncc4)nn23)cc1OC | -9 | -19 | 27 | -2 | -7 | -2 | · | ·
CCC(C)(C(=O)NC1CCCC1)N(Cc1ccco1)C(=O)Cc1cccs1 (stereo unspecified) | 6 | -20 | 19 | 8 | -16 | 38* | 33* | 23*
O=C1c2[nH]nc(-c3ccccc3)c2C(c2cccc(C(F)(F)F)c2)N1c1ccccc1 (stereo unspecified) | -61 | · | · | 0 | · | · | · | ·
SMILES | TAAR1 antagonist | OX1R antag-1 | OX1R antag-2 | TAAR1 ag | CHO parental Ca | GPR7 antag | GPR7 antag cf | MCHR1 antagonist
CCOc1ccc(S(=O)(=O)NCCCn2ccnc2)cc1 | -8 | -2 | 12 | 2 | 10 | -10 | · | ·
CCCCc1c(-c2ccccc2OC)ncn1Cc1ccccc1C | 16 | · | · | 4 | · | · | · | ·
CC(=O)c1ccc(N2CCN(C(=O)c3cccc(Oc4ccccc4)c3)CC2)cc1 | 40 | 10 | 18 | 5 | 12 | 23* | 34* | 53*
COCCCN1CCN(C2Cc3ccccc3Sc3ccc(Cl)cc32)CC1 (stereo unspecified) | 6 | 2 | 5 | 11 | -15 | 24* | 23 | 34*
O=C(CCC1CCCCC1)Nc1c2c(nn1-c1ccc(F)cc1)CS(=O)(=O)C2 | -3 | 1 | 9 | 10 | -12 | 32* | 43* | 29*
Cc1ccc(Cc2nc(-c3ccncc3)no2)cc1 | -31 | -18 | 11 | 4 | -8 | 24* | 12 | 28*
COCCN1Cc2cc(C(=O)OC)c3c(c2C1=O)c1cc(OC)ccc1n3S(C)(=O)=O | -7 | · | · | 0 | · | · | · | ·
COc1ccc(C(=O)N(C)Cc2ccc(C)o2)cc1OC1CCN(C(C)=O)CC1 | -33 | -16 | 5 | 5 | -7 | 23* | 1 | 36*
O=C1NC(=S)SC1=Cc1ccc2c(c1)OCO2 | -10 | · | · | 2 | · | · | · | ·
CC(=O)c1ccccc1C(=O)N1CCCC(CNC(=O)c2ccc(F)cc2)C1 (stereo unspecified) | -6 | · | · | 0 | · | · | · | ·
COc1ccc(N=C2NN=C(c3ccc4c(c3)OCCO4)CS2)cc1 | 5 | -7 | 21 | 12 | -5 | 23* | 20 | 17
CC(=O)Nc1ccc(S(=O)(=O)NCc2nc(-c3ccc(C)cc3)no2)cc1 | -23 | -13 | 14 | -1 | -18 | -16 | · | ·
O=C(c1cnccn1)N(Cc1ccco1)C1(C(=O)NC2CCCCC2)CCCCC1 | -3 | -26 | 29 | 18 | -8 | 31* | 22 | 15
O=C(c1ccc(Cl)cc1)C(CN1CCCCC1)c1ccccc1 (stereo unspecified) | 13 | -7 | -4 | 12 | -10 | 55* | 65* | 82*
c1ccc(OCc2nnc(-c3ccccc3)o2)cc1 | -6 | -3 | 13 | -2 | -9 | 22* | 15 | 25*
